Experimental data reported in ChEMBL document CHEMBL6083224, “A novel aurone RNA CAG binder inhibits the huntingtin RNA-protein interaction” (RSC Med Chem, 2024).
Active and inactive are the calls of the source. The rule behind the calls is not given here.

Experiments:
Format in all cases: nucleic-acid assay
CAG repeat expansion [1] = assay: Binding affinity to CAG (5-GCAGCAGCUUCGGCAGCAGC-3) repeat RNA (unknown origin) assessed as hypochromic red shift by spectrophotometric analysis
Procedure, shortened: (§1)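 The compound was titrated with RNA, and electronic absorption spectra were recorded on a two-beam UV-vis spectrophotometer. Binding constants were calculated from the spectrophotometric titration data.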

CAG repeat expansion [2] = assay: Binding affinity to HTT exon 1 (CAG)51 repeat RNA (unknown origin) assessed as reduction in human MID1 binding to HTT exon 1 (CAG)51 repeat RNA by Western blot analysis; settings: dose 1-100 µM
Procedure, shortened: (§2)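 Biotinylated RNA was folded in 10 mM Tris pH 7, 100 mM KCl, 10 mM MgCl₂ (72 °C for 10 min, then cooled to room temperature). 80 pmol of RNA was loaded onto streptavidin-agarose beads in buffer D for 30 min at room temperature. HEK293T protein extract was bound overnight at 4 °C. After washes, bound proteins were eluted at 95 °C for 10 min, and MID1 was detected by anti-MID1 western blot.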

CAG repeat expansion [3] = assay: Binding affinity to HTT exon 1 (CAG)51 repeat RNA (unknown origin) assessed as reduction in human MID1 binding to HTT exon 1 (CAG)51 repeat RNA at 100 uM by Western blot analysis; procedure, shortened: as §2
[4] = test system: Rev responsive element (RRE) RNA; assay: Binding affinity to HIV-1 RRE-IIB (5-GGUCUGGGCGCAGCGCAAGCUGACGGUACAGGCC-3) RNA assessed as change in fluorescence intensity; settings: Human immunodeficiency virus 1
TAR RNA = assay: Binding affinity to HIV-1 TAR (5-GGCAGAUCUGAGCCUGGGAGCUCUCUGCC-3) RNA assessed as change in fluorescence intensity; settings: Human immunodeficiency virus 1
CAG repeat expansion [5] = assay: Binding affinity to CAG (5-GCAGCAGCUUCGGCAGCAGC-3) repeat RNA (unknown origin) assessed as binding constant; procedure, shortened: as §1
r(CUG) repeat expansion = assay: Binding affinity to CUG (5-GGUCGCUGCUGCACGAAAGUGCUGCUGCGACC-3) RNA (unknown origin) assessed as change in fluorescence intensity
CAG repeat expansion [6] = assay: Binding affinity to CAG (5-GCAGCAGCUUCGGCAGCAGC-3) repeat RNA (unknown origin) by spectrophotometric analysis; procedure, shortened: as §1

SMILES | Activity (CAG repeat expansion [1]) | Activity (CAG repeat expansion [2]) | Activity (CAG repeat expansion [3]) | Activity [4] | Activity (TAR RNA) | K (CAG repeat expansion [5]) | Activity (r(CUG) repeat expansion) | Activity (CAG repeat expansion [6])
CN(C)CCOc1ccc(/C=C2\Oc3cc(OCCN(C)C)ccc3C2=O)cc1 | Active | Dose-dependent-effect | Active | No effect | No effect | 1.4 10^5/M | No effect | –
O=C1/C(=C/c2c3ccccc3cc3ccccc23)Oc2ccccc21 | – | – | inactive | Active | Active | – | inactive | inactive
